# Reference: ChEMBL document CHEMBL1157011, “8-Sulfonyl-substituted tetrahydro-1H-pyrido[4,3-b]indoles as 5-HT6 receptor antagonists” (Eur J Med Chem, 2010)
# Calls of active or inactive are those of the source. No cut-off for these calls is given here.
# Assays:
# [1] = target: T1, 5-hydroxytryptamine receptor 6 (Homo sapiens, UniProt P50406); experiment: Antagonist activity at human recombinant 5HT6 receptor expressed in HEK293 cells assessed as inhibition of serotonin-induced cAMP production by LANCE assay relative to serotonin; format: functional, cell-based
# How it was run: (§1)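 HEK-293 cells with a tetracycline-inducible (T-Rex) human 5-HT6 receptor, grown in DMEM/10% FBS with blasticidin S and zeocin and induced with tetracycline the day before. Medium was swapped for HBSS with 1 mM MgCl2, 1 mM CaCl2, IBMX and 5 mM HEPES, pH 7.4. Compounds (0.1% DMSO) were added 15 min at RT, then 10 nM serotonin for 30 min. cAMP read by LANCE; 2 independent experiments in duplicate.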
# [2] = target: T1, 5-hydroxytryptamine receptor 6; experiment: Antagonist activity at human recombinant 5HT6 receptor expressed in HEK293 cells assessed as inhibition of serotonin-induced cAMP production by LANCE assay; format: functional, cell-based; how it was run: as §1
# [3] = target: T2, Alpha-1B adrenergic receptor (Homo sapiens) (UniProt P35368); experiment: Binding affinity to adrenergic Alpha-1B receptor at 10 uM by radioligand displacement assay
# T2 sequence (whole entry): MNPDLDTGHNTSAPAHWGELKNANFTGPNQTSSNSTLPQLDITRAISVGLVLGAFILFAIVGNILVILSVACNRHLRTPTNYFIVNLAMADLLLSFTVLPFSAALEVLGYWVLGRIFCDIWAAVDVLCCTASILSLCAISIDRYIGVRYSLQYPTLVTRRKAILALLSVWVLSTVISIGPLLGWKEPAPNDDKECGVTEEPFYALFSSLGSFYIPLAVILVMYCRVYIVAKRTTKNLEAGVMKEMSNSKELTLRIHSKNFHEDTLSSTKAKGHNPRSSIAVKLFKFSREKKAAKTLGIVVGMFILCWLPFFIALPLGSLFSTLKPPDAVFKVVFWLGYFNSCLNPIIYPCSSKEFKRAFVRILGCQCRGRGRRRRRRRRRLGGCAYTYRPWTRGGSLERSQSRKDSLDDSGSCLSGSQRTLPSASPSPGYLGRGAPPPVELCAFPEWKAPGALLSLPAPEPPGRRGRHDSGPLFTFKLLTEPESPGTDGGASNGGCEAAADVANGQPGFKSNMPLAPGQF
# How it was run: (§2)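 Target specificity panel: single-concentration competitive displacement of each target's radioligand, with compound at 1 µM or 10 µM as stated per line. Run by an outside contract lab under its internal protocols; mean ± SE, n = 2.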
# [4] = target: T3, Alpha-1D adrenergic receptor (Homo sapiens) (UniProt P25100); experiment: Binding affinity to adrenergic Alpha-1D receptor at 10 uM by radioligand displacement assay; how it was run: as §2
# T3 sequence (whole entry): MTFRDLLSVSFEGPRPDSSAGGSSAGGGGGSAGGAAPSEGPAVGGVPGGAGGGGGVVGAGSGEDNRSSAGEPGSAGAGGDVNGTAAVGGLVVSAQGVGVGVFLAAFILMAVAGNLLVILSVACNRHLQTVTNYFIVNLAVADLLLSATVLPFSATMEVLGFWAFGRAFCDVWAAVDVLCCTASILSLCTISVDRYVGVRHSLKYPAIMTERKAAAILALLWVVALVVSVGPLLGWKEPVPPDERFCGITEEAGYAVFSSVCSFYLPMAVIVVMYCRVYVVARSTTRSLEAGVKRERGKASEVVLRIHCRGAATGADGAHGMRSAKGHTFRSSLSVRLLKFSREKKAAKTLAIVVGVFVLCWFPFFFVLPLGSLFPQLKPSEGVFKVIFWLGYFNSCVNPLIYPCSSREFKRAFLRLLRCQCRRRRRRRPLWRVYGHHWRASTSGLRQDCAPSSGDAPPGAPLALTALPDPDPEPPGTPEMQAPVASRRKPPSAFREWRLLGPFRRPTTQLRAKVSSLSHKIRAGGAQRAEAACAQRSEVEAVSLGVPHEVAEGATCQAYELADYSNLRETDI
# [5] = target: T4, Alpha-2A adrenergic receptor (Homo sapiens) (UniProt P08913); experiment: Binding affinity to adrenergic alpha2A receptor at 10 uM by radioligand displacement assay; how it was run: as §2
# T4 sequence (whole entry): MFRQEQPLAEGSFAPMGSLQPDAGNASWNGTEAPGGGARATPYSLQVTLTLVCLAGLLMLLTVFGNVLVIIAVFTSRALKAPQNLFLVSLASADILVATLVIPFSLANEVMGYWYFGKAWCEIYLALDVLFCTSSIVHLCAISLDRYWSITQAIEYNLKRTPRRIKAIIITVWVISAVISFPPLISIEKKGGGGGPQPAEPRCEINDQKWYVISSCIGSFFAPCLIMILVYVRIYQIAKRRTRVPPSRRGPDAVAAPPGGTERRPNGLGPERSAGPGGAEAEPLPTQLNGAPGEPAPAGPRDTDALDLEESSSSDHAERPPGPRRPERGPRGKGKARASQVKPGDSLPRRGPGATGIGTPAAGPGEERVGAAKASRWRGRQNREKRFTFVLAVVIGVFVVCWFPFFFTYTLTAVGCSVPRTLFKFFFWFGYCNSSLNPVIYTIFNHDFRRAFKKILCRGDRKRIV
# [6] = target: T5, Alpha-1A adrenergic receptor (Homo sapiens) (UniProt P35348); experiment: Binding affinity to adrenergic alpha1A receptor at 10 uM by radioligand displacement assay; how it was run: as §2
# T5 sequence (whole entry): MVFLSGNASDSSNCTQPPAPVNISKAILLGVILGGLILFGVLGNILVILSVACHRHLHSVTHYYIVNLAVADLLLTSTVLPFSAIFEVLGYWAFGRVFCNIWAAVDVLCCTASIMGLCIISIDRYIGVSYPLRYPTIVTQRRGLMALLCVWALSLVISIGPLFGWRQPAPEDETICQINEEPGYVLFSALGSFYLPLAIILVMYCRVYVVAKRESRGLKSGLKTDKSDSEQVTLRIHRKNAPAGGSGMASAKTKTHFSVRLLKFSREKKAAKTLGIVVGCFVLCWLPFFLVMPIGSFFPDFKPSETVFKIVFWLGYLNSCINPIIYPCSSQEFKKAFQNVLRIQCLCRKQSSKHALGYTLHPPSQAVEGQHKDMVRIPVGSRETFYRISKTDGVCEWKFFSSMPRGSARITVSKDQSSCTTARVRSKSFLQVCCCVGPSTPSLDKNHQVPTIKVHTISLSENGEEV
# [7] = target: Sodium-dependent dopamine transporter (Homo sapiens) (UniProt Q01959); experiment: Binding affinity to dopamine transporter at 10 uM by radioligand displacement assay; how it was run: as §2
# [8] = target: Sodium-dependent noradrenaline transporter (Homo sapiens) (UniProt P23975); experiment: Binding affinity to norepinephrine transporter at 10 uM by radioligand displacement assay; how it was run: as §2
# [9] = target: D(3) dopamine receptor (Homo sapiens) (UniProt P35462); experiment: Binding affinity to dopamine D3 receptor at 10 uM by radioligand displacement assay; how it was run: as §2
# [10] = target: Sigma non-opioid intracellular receptor 1 (Homo sapiens) (UniProt Q99720); experiment: Binding affinity to sigma 1 receptor at 10 uM by radioligand displacement assay; how it was run: as §2
# [11] = target: T1, 5-hydroxytryptamine receptor 6; experiment: Binding affinity to human recombinant 5HT6 receptor by radioligand displacement assay
# How it was run: (§3)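 Competitive displacement of the corresponding radioligand, run by an outside contract lab under its internal protocols. Data from one representative experiment in duplicate.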
# [12] = target: 5-hydroxytryptamine receptor 2A (Homo sapiens) (UniProt P28223); experiment: Binding affinity to 5HT2A receptor at 1 uM by radioligand displacement assay; how it was run: as §2
# [13] = target: 5-hydroxytryptamine receptor 2B (Homo sapiens) (UniProt P41595); experiment: Binding affinity to 5HT2B receptor at 1 uM by radioligand displacement assay; how it was run: as §2
# [14] = target: T6, 5-hydroxytryptamine receptor 2C (Homo sapiens) (UniProt P28335); experiment: Binding affinity to 5HT2C receptor at 1 uM by radioligand displacement assay; how it was run: as §2
# T6 sequence (whole entry): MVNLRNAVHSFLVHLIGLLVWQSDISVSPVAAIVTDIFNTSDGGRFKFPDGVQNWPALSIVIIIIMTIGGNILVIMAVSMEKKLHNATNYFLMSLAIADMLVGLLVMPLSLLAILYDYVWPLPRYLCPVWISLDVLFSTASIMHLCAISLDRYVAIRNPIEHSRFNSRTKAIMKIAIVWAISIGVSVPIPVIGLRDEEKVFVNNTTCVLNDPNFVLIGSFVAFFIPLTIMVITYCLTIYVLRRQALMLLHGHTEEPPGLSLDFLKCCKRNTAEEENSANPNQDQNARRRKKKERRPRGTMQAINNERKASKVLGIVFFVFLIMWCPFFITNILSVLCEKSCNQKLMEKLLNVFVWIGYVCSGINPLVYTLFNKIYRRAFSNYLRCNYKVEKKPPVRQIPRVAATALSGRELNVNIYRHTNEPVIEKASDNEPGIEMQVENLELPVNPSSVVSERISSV
# [15] = target: T1, 5-hydroxytryptamine receptor 6; experiment: Binding affinity to human recombinant 5HT6 receptor at 1 uM by radioligand displacement assay; how it was run: as §2
# [16] = target: T7, 5-hydroxytryptamine receptor 7 (Homo sapiens, UniProt P34969); experiment: Binding affinity to 5HT7 receptor at 1 uM by radioligand displacement assay; how it was run: as §2
# [17] = target: T4, Alpha-2A adrenergic receptor (Homo sapiens); experiment: Binding affinity to adrenergic alpha2A receptor at 1 uM by radioligand displacement assay; how it was run: as §2
# [18] = target: Sigma non-opioid intracellular receptor 1 (Homo sapiens) (UniProt Q99720); experiment: Binding affinity to sigma 1 receptor at 1 uM by radioligand displacement assay; how it was run: as §2
# [19] = target: T5, Alpha-1A adrenergic receptor (Homo sapiens); experiment: Binding affinity to adrenergic alpha1A receptor at 1 uM by radioligand displacement assay; how it was run: as §2
# [20] = target: T2, Alpha-1B adrenergic receptor (Homo sapiens); experiment: Binding affinity to adrenergic Alpha-1B receptor at 1 uM by radioligand displacement assay; how it was run: as §2
# [21] = target: T3, Alpha-1D adrenergic receptor (Homo sapiens); experiment: Binding affinity to adrenergic Alpha-1D receptor at 1 uM by radioligand displacement assay; how it was run: as §2
# [22] = Binding affinity to L-type calcium channel at 1 uM by radioligand displacement assay; how it was run: as §2
# [23] = target: D(3) dopamine receptor (Homo sapiens) (UniProt P35462); experiment: Binding affinity to dopamine D3 receptor at 1 uM by radioligand displacement assay; how it was run: as §2
# [24] = Binding affinity to glycine transporter at 1 uM by radioligand displacement assay; how it was run: as §2
# [25] = target: Sodium-dependent noradrenaline transporter (Homo sapiens) (UniProt P23975); experiment: Binding affinity to norepinephrine transporter at 1 uM by radioligand displacement assay; how it was run: as §2
# [26] = target: T8, 5-hydroxytryptamine receptor 1A (Homo sapiens, UniProt P08908); experiment: Binding affinity to 5HT1A receptor by radioligand displacement assay
# T8 sequence (P08908 whole entry): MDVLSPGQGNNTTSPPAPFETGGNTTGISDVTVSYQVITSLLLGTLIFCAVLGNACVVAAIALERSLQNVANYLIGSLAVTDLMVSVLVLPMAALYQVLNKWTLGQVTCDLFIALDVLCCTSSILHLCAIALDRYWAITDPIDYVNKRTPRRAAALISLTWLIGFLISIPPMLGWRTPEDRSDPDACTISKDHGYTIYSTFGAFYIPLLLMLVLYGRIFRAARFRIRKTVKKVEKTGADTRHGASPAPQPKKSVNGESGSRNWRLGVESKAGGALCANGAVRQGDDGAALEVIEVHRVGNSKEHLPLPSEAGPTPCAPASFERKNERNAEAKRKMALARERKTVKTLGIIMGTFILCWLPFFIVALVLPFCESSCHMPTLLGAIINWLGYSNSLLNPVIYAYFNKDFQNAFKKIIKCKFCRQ
# [27] = target: T6, 5-hydroxytryptamine receptor 2C (Homo sapiens); experiment: (§4) Binding affinity to 5HT2C receptor by radioligand displacement assay; how it was run: as §3
# [28] = target: T9, 5-hydroxytryptamine receptor 2C (Homo sapiens, UniProt P28335); experiment: as §4; how it was run: as §3
# T9 sequence (P28335 whole entry): T6 sequence (whole entry)
# [29] = target: T7, 5-hydroxytryptamine receptor 7; experiment: Binding affinity to 5HT7 receptor by radioligand displacement assay; how it was run: as §3
# T1 sequence (P50406 whole entry): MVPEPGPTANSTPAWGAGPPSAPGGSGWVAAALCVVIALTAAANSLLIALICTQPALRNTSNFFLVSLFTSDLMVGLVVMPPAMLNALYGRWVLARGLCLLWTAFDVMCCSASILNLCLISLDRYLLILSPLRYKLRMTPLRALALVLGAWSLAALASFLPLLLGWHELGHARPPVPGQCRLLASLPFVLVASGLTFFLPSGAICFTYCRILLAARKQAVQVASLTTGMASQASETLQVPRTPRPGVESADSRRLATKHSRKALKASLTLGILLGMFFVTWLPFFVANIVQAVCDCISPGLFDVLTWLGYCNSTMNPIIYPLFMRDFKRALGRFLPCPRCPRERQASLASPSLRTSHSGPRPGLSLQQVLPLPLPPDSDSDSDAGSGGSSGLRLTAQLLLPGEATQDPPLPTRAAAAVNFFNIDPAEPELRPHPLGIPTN
# T7 sequence (P34969 whole entry): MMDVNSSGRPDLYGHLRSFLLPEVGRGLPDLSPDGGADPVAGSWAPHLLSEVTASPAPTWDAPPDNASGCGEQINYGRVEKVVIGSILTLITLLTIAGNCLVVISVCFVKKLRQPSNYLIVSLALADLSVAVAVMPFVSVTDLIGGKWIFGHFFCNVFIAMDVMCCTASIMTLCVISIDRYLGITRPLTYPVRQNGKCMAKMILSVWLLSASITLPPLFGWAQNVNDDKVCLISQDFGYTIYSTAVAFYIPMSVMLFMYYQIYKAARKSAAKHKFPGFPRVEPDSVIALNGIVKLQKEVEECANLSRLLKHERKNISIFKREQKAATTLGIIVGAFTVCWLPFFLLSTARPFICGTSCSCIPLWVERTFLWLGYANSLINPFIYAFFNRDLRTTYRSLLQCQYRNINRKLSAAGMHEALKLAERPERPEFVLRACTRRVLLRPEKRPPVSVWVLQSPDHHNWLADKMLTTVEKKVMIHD
# Chain of Sodium-dependent noradrenaline transporter (Homo sapiens) (P23975 whole entry): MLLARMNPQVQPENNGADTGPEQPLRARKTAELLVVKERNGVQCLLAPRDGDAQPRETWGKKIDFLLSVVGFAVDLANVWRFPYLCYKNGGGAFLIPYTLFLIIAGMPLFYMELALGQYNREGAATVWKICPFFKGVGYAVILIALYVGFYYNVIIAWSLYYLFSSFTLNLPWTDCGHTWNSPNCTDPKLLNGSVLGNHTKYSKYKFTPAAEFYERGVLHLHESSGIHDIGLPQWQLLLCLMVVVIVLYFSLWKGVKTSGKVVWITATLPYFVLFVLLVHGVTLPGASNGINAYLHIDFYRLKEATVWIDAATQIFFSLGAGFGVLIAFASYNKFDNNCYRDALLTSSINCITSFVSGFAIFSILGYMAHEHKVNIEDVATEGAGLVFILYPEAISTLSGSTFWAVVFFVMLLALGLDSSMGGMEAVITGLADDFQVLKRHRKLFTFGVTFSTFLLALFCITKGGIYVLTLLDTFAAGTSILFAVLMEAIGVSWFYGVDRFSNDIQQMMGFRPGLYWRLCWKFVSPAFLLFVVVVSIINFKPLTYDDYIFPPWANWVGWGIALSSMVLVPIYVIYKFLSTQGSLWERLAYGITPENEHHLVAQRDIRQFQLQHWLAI
# Chain of D(3) dopamine receptor (Homo sapiens) (P35462 whole entry): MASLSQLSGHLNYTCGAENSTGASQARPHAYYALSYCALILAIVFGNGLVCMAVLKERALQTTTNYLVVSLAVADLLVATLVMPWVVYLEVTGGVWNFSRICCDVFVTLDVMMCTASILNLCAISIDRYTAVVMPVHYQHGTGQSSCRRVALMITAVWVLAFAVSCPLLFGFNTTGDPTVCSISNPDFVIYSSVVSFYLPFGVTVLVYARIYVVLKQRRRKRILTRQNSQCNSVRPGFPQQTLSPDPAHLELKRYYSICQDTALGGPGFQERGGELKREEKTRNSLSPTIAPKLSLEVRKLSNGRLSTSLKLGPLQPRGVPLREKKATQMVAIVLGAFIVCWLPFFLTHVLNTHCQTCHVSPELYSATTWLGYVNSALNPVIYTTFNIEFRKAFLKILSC
# Chain of Sigma non-opioid intracellular receptor 1 (Homo sapiens) (Q99720 whole entry): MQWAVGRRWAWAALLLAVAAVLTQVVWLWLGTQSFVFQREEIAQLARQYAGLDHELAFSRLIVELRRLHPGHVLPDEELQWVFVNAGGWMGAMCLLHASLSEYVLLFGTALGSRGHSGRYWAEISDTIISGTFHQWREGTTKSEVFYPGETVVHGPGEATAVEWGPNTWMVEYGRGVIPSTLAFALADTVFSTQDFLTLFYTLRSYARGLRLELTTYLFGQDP
# Chain of Sodium-dependent dopamine transporter (Homo sapiens) (Q01959 whole entry): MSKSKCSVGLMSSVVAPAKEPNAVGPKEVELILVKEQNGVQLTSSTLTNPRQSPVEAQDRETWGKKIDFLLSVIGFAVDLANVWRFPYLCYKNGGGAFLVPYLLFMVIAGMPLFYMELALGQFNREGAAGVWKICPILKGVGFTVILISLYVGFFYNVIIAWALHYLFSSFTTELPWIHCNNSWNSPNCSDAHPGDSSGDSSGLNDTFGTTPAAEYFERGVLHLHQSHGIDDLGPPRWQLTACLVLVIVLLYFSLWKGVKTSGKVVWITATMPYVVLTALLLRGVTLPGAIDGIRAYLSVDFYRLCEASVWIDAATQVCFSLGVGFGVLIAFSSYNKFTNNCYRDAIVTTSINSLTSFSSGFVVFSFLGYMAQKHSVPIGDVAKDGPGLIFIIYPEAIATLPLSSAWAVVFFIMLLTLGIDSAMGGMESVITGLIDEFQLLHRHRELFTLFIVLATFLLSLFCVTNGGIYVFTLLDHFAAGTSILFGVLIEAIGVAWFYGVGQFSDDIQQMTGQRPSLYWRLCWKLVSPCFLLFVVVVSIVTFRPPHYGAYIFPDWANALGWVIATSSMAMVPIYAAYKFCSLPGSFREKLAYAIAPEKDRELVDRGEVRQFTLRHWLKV
# Chain of 5-hydroxytryptamine receptor 2B (Homo sapiens) (P41595 whole entry): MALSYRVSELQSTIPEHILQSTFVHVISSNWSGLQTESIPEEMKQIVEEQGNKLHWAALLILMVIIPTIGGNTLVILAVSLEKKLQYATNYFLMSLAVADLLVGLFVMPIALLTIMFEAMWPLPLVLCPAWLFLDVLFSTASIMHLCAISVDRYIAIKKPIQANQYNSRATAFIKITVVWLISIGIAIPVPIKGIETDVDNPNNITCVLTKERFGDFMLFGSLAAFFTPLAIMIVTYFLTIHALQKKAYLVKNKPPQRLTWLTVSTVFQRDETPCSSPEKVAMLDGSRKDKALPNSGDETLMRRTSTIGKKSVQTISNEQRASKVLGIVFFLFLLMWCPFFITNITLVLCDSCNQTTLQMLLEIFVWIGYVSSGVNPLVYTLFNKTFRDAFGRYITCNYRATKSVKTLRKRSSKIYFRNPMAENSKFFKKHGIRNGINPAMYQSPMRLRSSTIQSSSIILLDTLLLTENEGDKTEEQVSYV
# Chain of 5-hydroxytryptamine receptor 2A (Homo sapiens) (P28223 whole entry): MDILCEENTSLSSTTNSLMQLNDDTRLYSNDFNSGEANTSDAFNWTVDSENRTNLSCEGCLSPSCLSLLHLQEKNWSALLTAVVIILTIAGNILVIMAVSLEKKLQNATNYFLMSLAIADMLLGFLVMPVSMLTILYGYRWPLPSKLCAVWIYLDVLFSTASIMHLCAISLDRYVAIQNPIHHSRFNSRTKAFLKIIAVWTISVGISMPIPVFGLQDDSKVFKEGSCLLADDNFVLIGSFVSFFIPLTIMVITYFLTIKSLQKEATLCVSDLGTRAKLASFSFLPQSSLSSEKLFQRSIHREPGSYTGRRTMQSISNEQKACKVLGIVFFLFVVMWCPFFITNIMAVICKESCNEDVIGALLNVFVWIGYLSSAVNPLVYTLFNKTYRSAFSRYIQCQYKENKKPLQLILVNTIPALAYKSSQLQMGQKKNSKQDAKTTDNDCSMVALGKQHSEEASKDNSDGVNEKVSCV
smiles,measurement,setting,value
CN1CCN(S(=O)(=O)c2ccc3[nH]c4c(c3c2)CN(C)CC4)CC1,Imax,[1],100%
O=S(=O)(Nc1cccc(F)c1)c1ccc2[nH]c3c(c2c1)CN(Cc1ccccc1)CC3,IC50,[2]; read-out: IC50,3.9 µM
same,Imax,[1],100%
CN1CCc2c(c3cc(S(C)(=O)=O)ccc3n2C)C1.Cl,IC50,[2]; hek293,Not Active
CN1CCc2c(c3cc(S(=O)(=O)c4ccccc4)ccc3n2C)C1,Imax,[1],100%
same,Activity,[3],Active
same,Activity,[4],Active
same,Activity,[5],Active
same,Activity,[6],Active
same,Activity,[7],Active
same,Activity,[8],Active
same,Activity,[9],Active
same,Activity,[10],Active
same,Ki,[11],0.0057 µM
CN1CCc2[nH]c3ccc(S(=O)(=O)Nc4cccc(F)c4)cc3c2C1,Imax,[1],100%
same,Activity,[12],80%
same,Activity,[13],80%
same,Activity,[14],80%
same,Activity,[15],80%
same,Activity,[16],80%
same,Activity,[17],60%
same,Activity,[18],60%
same,Activity,[19],20%
same,Activity,[20],37%
same,Activity,[21],29%
same,Activity,[22],27%
same,Activity,[23],35%
same,Activity,[24],20%
same,Activity,[25],15%
same,Ki,[26],0.007 µM
same,Activity,[27],Dose-dependent effect
same,Ki,[28],0.039 µM
same,Activity,[11],Dose-dependent effect
same,Ki,[11],0.0021 µM
same,Activity,[29],Dose-dependent effect
same,Ki,[29],0.042 µM
